# Bioassay records from PubChem BioAssay.
# GSK3B inh = blocks human GSK3beta kinase activity. P49841. GST-GSK3beta kinase, ADP-Glo luminescence, 60 min; stronger effect = lower value. activity score (negative = inhibition), % at 10 µM. actives 0.038% (n = 300,000). AID 2097;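 active means more than half of replicate wells score below -50%, meaning over 50% inhibition versus plate controls; inconclusive means some replicates but at most half score below -50%; inactive means no replicate scores below -50%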;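 further: 0% = median DMSO wells and -100% = median GW8510 positive control wells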
# Target sequence (P49841 whole entry, looked up): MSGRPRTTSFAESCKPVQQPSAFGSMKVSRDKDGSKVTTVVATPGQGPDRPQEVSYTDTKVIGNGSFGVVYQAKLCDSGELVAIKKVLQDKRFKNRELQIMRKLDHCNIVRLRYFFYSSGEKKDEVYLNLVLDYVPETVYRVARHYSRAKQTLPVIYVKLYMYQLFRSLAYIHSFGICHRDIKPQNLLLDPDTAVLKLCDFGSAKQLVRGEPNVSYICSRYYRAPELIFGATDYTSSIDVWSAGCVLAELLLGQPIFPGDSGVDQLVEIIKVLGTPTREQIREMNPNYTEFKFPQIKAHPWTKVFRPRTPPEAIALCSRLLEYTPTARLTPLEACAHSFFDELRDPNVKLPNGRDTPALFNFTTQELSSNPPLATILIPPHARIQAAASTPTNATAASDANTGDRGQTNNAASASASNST
#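 Test system – GST-tagged human GSK3beta kinase, cell-free · Incubation – 60 min enzyme reaction, room temperature · Signal – ADP-Glo luminescence · Also added – peptide substrate and ATP at 25 µM · Controls – DMSO neutral wells and GW8510 at 20 µM as positive · Buffer or medium – Tris/MgCl2 kinase buffer · Measure – Luminescence-derived activity versus plate DMSO and GW8510 wells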
# AI-2 QS mod = modulators of Vibrio harveyi AI-2 quorum sensing system. Vibrio harveyi JMH597 AI-2 luminescence/OD600 ratio, 9 h; stronger effect = lower value; strain lacks LuxN and CqsS sensors; 0 = neutral-control median. activity change, % at 7.5 µM. actives 0.4% (n = 300,000); in the data active means activity change below about -75%, passing the limit was not always enough; inconclusive means no clear call, values can overlap the other calls;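 further: luminescence divided by OD600 gain over 9 h not by final OD600 alone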
# CR mimetic SO = lowers age-related superoxide in aged yeast cells | S. cerevisiae aged cells, superoxide DHE fluorescence; stronger effect = lower value | superoxide response (% of plate mean), % at 10 µM | actives 0.18% (n = 330,000) | AID 2690;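 active means superoxide response under a set limit, about three screen SD below normal, cut at about 65% in these data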;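 further: yeast aged for seven days with compound at 30 °C before DHE staining; 100% = average MFI of all compound-treated wells on the plate with controls excluded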
# PolyA inh = yeast polyadenylation inhibition. S. cerevisiae SKY197-pL101 polyadenylation reporter, beta-gal luminescence; efflux-impaired pdr1/pdr3 knockout yeast; score 100 = 6 SD above DMSO. activity score, % at 12 µM. actives 0.02% (n = 300,000). AID 1875;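 active means lowest replicate activity score at least 50, where 100 means six control SD above control mean; inconclusive means lowest score under 50 but half or more replicates reach 50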;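 further: yeast exposed to compound for 9 h at 30 °C; higher score means more reporter readthrough which indicates perturbed polyadenylation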
# GSK3 alpha inh = human GSK-3 alpha kinase inhibition. P49840. ADP-Glo luminescence, 60 min. inhibition, % at 10 µM. actives 0.1% (n = 320,000);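 active means more than half of replicates show inhibition above 20%; inconclusive means some but at most half of replicates above 20% inhibition; inactive means no replicate shows inhibition above 20%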;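 further: GST-tagged GSK-3 alpha with peptide substrate and 25 µM ATP; 0% = DMSO neutral wells and 100% = GW8510 positive control wells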
# STK33 kinase inh = inhibitors of human STK33 kinase; Q9BYT3; purified STK33, MBP phosphorylation, ADP-Glo luminescence; inhibition, % at 10 µM; actives 0.073% (n = 320,000); AID 2661;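 active means inhibition at or above 25%, using the most active replicate where run in duplicate; inactive means inhibition below 25%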
# The depositor's hits bear a star; ? = inconclusive; nt = not tested or not shown. A selection: hits, their analogues and other compounds. The true share with any hit is near 0.72%.
SMILES,GSK3B inh,AI-2 QS mod,CR mimetic SO,PolyA inh,GSK3 alpha inh,STK33 kinase inh
CC1=C(C(=O)OC(C)C)C(c2c[nH]c3ccccc23)n2ncnc2N1 (stereo not given),-0.3,-6.9,89.1,-12.0,93.5*,0.9
O=C(CCN1C(=O)c2ccccc2C1=O)Nc1cccc(S(=O)(=O)N2CCCCC2)c1,-0.7,3.3,107.7,-12.8,-0.7,0.0
CCOc1ccc(CCNC(=O)CN2C(=O)CCSc3ccccc32)cc1OCC,-2.3,24.8,102.7,67.3*,-3.0,-1.2
COc1ccc(/C=N/NC(=O)CN2CCSCC2)cc1C,1.9,27.0,111.4,2.2,2.2,-0.5
CC(C)n1cnc2c(Nc3cccc(Cl)c3)nc(NCCCO)nc21,-5.9,18.6,109.9,-13.8,1.8,66.0*
COc1cc2c(cc1OC)[C@@H](NC(=O)CCc1ccccc1)[C@H](OCc1ccccc1)C2,nt,nt,116.8,nt,nt,nt
O=C(CN1C(=O)NC(c2ccc(F)cc2)C1=O)NC1CCCCC1 (stereo not given),nt,nt,82.3,nt,-3.3,-0.5
CCOC(=O)CC(=O)CSc1ccc2nnc(-c3ccc(F)cc3)n2n1,-29.0,23.5,87.0,-12.4,25.5,-1.3
Cn1nc(C(F)(F)F)c2cc(NC(=O)OCc3ccc(C(C)(C)C)cc3)sc21,-27.4,-2.5,nt,-1.2,nt,nt
Fc1ccc(-c2[nH]ncc2CN(CC2CCC2)CC2CCCO2)c(F)c1 (stereo not given),2.9,15.5,105.9,3.4,-0.4,-1.0
CC(C)c1ccc(NC(=O)CCNS(=O)(=O)c2cc(Br)cnc2N)cc1,3.1,35.2,106.3,6.9,1.9,-2.1
COc1cccc(COc2cc3ccccc3nc2C)c1,2.0,-89.1*,99.3,-40.4,-1.4,-1.5
CCOC(=O)C1CCCN(S(=O)(=O)c2ccc(S(=O)(=O)N3CCCC3)cc2)C1 (stereo not given),-3.3,4.6,93.5,22.5,-2.0,-2.1
Cc1ccc(NC2=NC3(CCCC3)N=C(N)N2)c(C)c1,2.5,9.5,61.6*,12.1,-1.6,-0.4
COc1cc(/C=C2\SC(=Nc3ccccc3OC)NC2=O)ccc1O,-6.1,2.4,111.8,-3.1,7.9,67.8*
COc1ccc2nc(NC(=O)CSc3n[nH]c(N)n3)sc2c1,-38.4,2.5,94.8,4.5,57.8*,15.0
CO[C@H]1/C=C/O[C@@]2(C)Oc3c(C)c(O)c4c(O)c(c(C=NN5CCN(C)CC5)c(O)c4c3C2=O)NC(=O)/C(C)=C\C=C\[C@H](C)[C@H](O)[C@@H](C)[C@@H](O)[C@@H](C)[C@H](OC(C)=O)[C@@H]1C,nt,nt,106.3,nt,-1.1,0.1
Cc1cccc(NC(=S)N2CCC(NC(=O)c3cccc(F)c3)CC2)c1,-3.3,7.0,97.7,5.9,0.2,-3.8
COc1ccc(NC(=O)Nc2nnc(Cc3ccccc3)s2)cc1,6.3,-15.8,92.3,-1.2,-1.2,0.8
O=C(NCc1ccc2c(c1)OCO2)c1cccc(C(=O)NCc2ccc3c(c2)OCO3)c1,1.0,-85.3*,105.9,-11.0,-1.9,-1.8
Cc1ccc(-c2nn(-c3ccccc3)cc2C(=O)NCC(c2cccs2)N2CCOCC2)cc1 (stereo not given),-2.3,25.4,110.0,6.0,-0.6,nt
Cc1cc(C)c2nc(SCC(=O)NC(=O)c3cccn3C)cc(C)c2c1,2.5,20.9,98.0,-2.0,-3.4,0.3
Cc1ccc(NC(=O)COC(=O)c2ccc(-n3cccn3)cc2)cc1C,nt,nt,84.8,nt,nt,nt
N/C(=N\OC(=O)c1ccc2c(c1)OCO2)c1cccc([N+](=O)[O-])c1,1.5,30.9,95.6,-4.8,0.1,3.6
O=C(CCl)Oc1ccc2occ(C(=O)c3cccs3)c2c1,-71.5*,44.1,92.3,-7.4,70.0*,2.7
SMILES,GSK3B inh,AI-2 QS mod,CR mimetic SO,PolyA inh,GSK3 alpha inh,STK33 kinase inh
COc1ccc(-c2nnc3ccc(SC(C(C)=O)C(C)=O)nn23)cc1OC,3.1,22.4,110.7,12.4,0.6,-1.5
CS(=O)(=O)Nc1ccc(-c2cc(/C=C3\SC(N)=NC3=O)c[nH]c2=O)cc1,-1.6,5.6,98.6,16.7,36.9,38.7*
CC(C)CNc1nc(N)c([N+](=O)[O-])c(NC2CCCCC2)n1,1.5,29.0,105.9,5.0,1.0,-0.1
O=C(O)c1ccc(C(=O)Nc2ccc(F)cc2)cc1,nt,nt,96.8,nt,0.5,0.4
CCOC(=O)C1=C(C)NC2=C(C(=O)CC(C)(C)C2)C1c1ccc(O)c(OCC)c1 (stereo not given),1.4,23.0,105.1,-0.2,-2.1,-2.7
C/C(=N\NC(=O)CN1CCN(S(=O)(=O)c2ccc(C)cc2)CC1)c1ccncc1,4.2,7.4,105.0,-6.0,-1.1,0.6
CCOC(=O)C1=C(C)Nc2ncnn2C1c1c[nH]c2ccccc12 (stereo not given),-73.5*,16.4,85.3,-15.7,71.2*,-1.2
COc1ccccc1C(=O)NCc1ccccn1,-0.4,4.9,119.0,-9.3,0.0,-1.7
CCOc1ccc2cc(C3CC(c4ccco4)=NN3S(=O)(=O)c3ccccc3)c(Cl)nc2c1 (stereo not given),0.1,25.3,119.4,1.1,-1.5,-0.6
Cc1nc2ccccc2cc1OCc1ccc(Cl)cc1,2.6,-54.9,112.0,-18.4,nt,1.3
CC1c2cc3c(cc2CCN1C(=O)c1cccc(F)c1)OCCCO3 (stereo not given),3.1,-0.5,104.3,-12.9,0.1,-1.3
Nc1nc(Nc2ccc(Cl)cc2)nc(NCCO)c1[N+](=O)[O-],-15.9,19.3,104.8,-11.7,54.7*,3.4
O=C1c2cnc3nc(SCc4ccccc4)nn3c2CC2c3ccccc3CCN12 (stereo not given),2.8,2.5,152.5,114.4*,-1.9,0.0
NNc1nccc(Nc2ccccc2C(=O)O)n1,-59.6*,27.1,89.6,-0.4,68.9*,19.8
Cc1ccnc(NC(=O)c2ccc([N+](=O)[O-])o2)c1,-3.7,-252.3*,116.4,-6.0,5.2,0.4
O=C(O)c1ccc(SCc2cnc(Cl)s2)cc1,4.8,52.0,137.0,61.3*,-2.9,-2.8
O=C(COC(=O)Cc1ccc(S(=O)(=O)N2CCOCC2)s1)NCCc1ccccc1,0.7,10.9,101.5,?,-2.3,-3.0
N#CCCn1cc(/C=N/O)c(-c2cccc([N+](=O)[O-])c2)n1,-26.1,22.7,113.4,15.5,63.9*,-0.1
CC(=O)c1ccc(CC2SC(N)=NC2=O)cc1 (stereo not given),-1.9,11.5,110.0,0.8,-0.1,-0.4
CN(C)CCc1cc2c(c3c1ccc1ccccc13)OCO2,-30.9,0.8,100.6,59.4*,49.4,3.5
O=C(Nc1ccc(S(=O)(=O)N2CCCCC2)cc1)C1CC1,2.1,16.2,89.2,-16.1,-3.3,-0.3
Cc1ccc(C2=NNC(=O)C(c3ccc(Cl)cc3)C2)cc1 (stereo not given),2.4,-83.9*,109.3,16.6,-0.8,-0.1
O=C(Nc1ccc(Cc2ccncc2)cc1)c1ccco1,-1.0,-81.9*,89.3,?,-1.3,0.8
O=C1S/C(=C\c2ccc(O)c([N+](=O)[O-])c2)C(=O)N1Cc1cccc([N+](=O)[O-])c1,-3.5,28.2,102.3,-37.3,1.2,0.0
